Measurements taken from article PMC8930943 (Clinical Drug Investigation, 2022).
Several values for one entry are separate records, joined by “and”; a condition that tells them apart may be missing. Identical values can stand only once. Entries after “also recorded” stand apart in the source; their conditions may differ. Like-named read-outs stand apart in the source and are kept apart here.

Columns and labels:
[1] = cited from earlier work
[2] = single oral 45 mg dose of [14C] radiolabeled dacomitinib; cited from earlier work
[3] = tested on: human plasma proteins; settings: independent of drug concentrations from 250 to 1000 ng/mL; cited from earlier work
[4] = Study 2; format: in vivo, human
[5] = cited from earlier work; remark: listed apart in the source
[6] = Study 1; format: in vivo, human
[7] = Assessment of safety and tolerability in Study 1 and Study 2; format: in vivo, human
Outline: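 Single 30 mg oral dose given after a >8-h fast with 180 mL (Study 1) or 240 mL (Study 2) water. Safety was assessed from AEs, laboratory abnormalities, physical examination, vital signs and 12-lead ECGs taken after 10-min supine rest. ECG times: Study 1 at screening, predose, 6, 48 and 264 h; Study 2 at screening, predose, 6 h, 144 h and follow-up. Participants stayed in-house to 144 h, with follow-up on Days 8–10 and 12.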

[8] = Study 2, severe hepatic impairment
[9] = severe hepatic impairment, single oral dacomitinib 30 mg
[10] = mild hepatic impairment, single oral dacomitinib 30 mg
[11] = Study 1 and Study 2, single oral dose of 30 mg

SMILES: C=CC(=O)Nc1cc(Nc2nccc(-c3cn(C)c4ccccc34)n2)c(OC)cc1N(C)CCN(C)C [osimertinib]
- decrease in AUC versus normal hepatic function ([1]; cancer patients with mild hepatic impairment (n = 7)): 63%
- decrease in AUC versus normal hepatic function ([1]; cancer patients with moderate hepatic impairment (n = 5)): 68%

SMILES: COc1cc2ncnc(Nc3ccc(F)c(Cl)c3)c2cc1NC(=O)/C=C/CN1CCCCC1 [Dacomitinib]
- radioactivity recovered in feces [2]: 79%
- radioactivity recovered in feces as dacomitinib [2]: 20%
- radioactivity recovered in urine [2]: 3%
- radioactivity recovered in urine as dacomitinib [2]: < 1%
- in vitro binding to human plasma proteins [3]: approximately 98%
- AUCinf,u increase compared with normal hepatic function [4, 8]: 32%
- Cmax,u increase compared with normal hepatic function [4, 8]: approximately 69%
- adjusted GMR for Cmax,u (90% CI) ([4]; Study 2, severe hepatic impairment vs normal hepatic function, printed as ratio): 1.69 [90% CI 1.08–2.63]
- AUCinf increase compared with normal hepatic function [4, 9]: 4% and 4.4%
- correlation of concentrations with changes in corrected QT interval [5]: not found to correlate
- adjusted GMR for Cmax,u (90% CI) ([6]; Study 1, mild hepatic impairment vs normal hepatic function, printed as ratio): 1.00 (90% CI 0.69–1.44)
- AUCinf and Cmax compared with normal hepatic function ([6]; Study 1, mild hepatic impairment, single oral dacomitinib 30 mg): unchanged; also recorded: similar
- AUCinf decrease compared with normal hepatic function [6, 10]: 6%
- Cmax increase compared with normal hepatic function [6, 10]: 3%
- Cmax decrease compared with normal hepatic function ([6]; moderate hepatic impairment, single oral dacomitinib 30 mg): 20%
- AEs reported ([7]; Study 1, normal hepatic function or mild hepatic impairment groups): no AEs were reported
- serious AEs, discontinuations, treatment-related deaths [7, 11]: no serious AEs, discontinuations due to study treatment, or treatment-related deaths
- vital signs, laboratory values, ECG measurements [7, 11]: No clinically significant changes
- AEs reported ([7]; Study 2, normal hepatic function or severe hepatic impairment groups): no AEs were reported
- tolerability ([7]; single oral dose of 30 mg, healthy participants and participants with mild, moderate, or severe hepatic impairment): well tolerated

SMILES: O=C(/C=C/CN1CCCCC1)Nc1cc2c(Nc3ccc(F)c(Cl)c3)ncnc2cc1O [PF-05199265, O-desmethyl dacomitinib]
- AUCinf decrease compared with normal liver function [4, 9]: 19%
- Cmax decrease compared with normal liver function [4, 9]: 66%
